Results: article PMC3115441 (Chemical biology & drug design, 2011)
“Also recorded” adds a separate entry of the source. Read-outs that look alike come from different tables or passages of the source.

Legend:
[1] = tested on: PCP site of the NMDA receptor complex; experiment: [3H]; format: binding, rat
In short: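 Washed rat forebrain homogenate (30 ug/mL protein) in 10 mM HEPES, pH 7.4, with 1 nM (+)-[3H]MK-801, 100 uM glutamate, 30 uM glycine and varied competitor concentrations. Nonspecific binding was set with 30 uM (+)-MK-801. Incubation ran 2 h at room temperature, then vacuum filtration onto GF/B filters, three buffer washes and scintillation counting.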

Serotonin 2A (5-HT2A) = Serotonin 2A (5-HT2A) (Homo sapiens, UniProt P28223); experiment: NIMH-PDSP radioligand binding, 5-HT2A
Dopamine 1 (D1) = Dopamine 1 (D1) (Homo sapiens, UniProt P21728); experiment: NIMH-PDSP radioligand binding, D1
Dopamine 2 (D2) = Dopamine 2 (D2) (Homo sapiens, UniProt P14416); experiment: NIMH-PDSP radioligand binding, D2
[2] = molecular target: Dopamine Transporter (DAT) (Homo sapiens, UniProt Q01959); experiment: NIMH-PDSP radioligand binding, DAT
[3] = molecular target: κ- opioid receptors (KOR) (Rattus norvegicus, UniProt P34975); experiment: NIMH-PDSP radioligand binding, KOR
[4] = molecular target: μ- opioid receptors (MOR) (Homo sapiens, UniProt P35372); experiment: NIMH-PDSP radioligand binding, MOR
[5] = molecular target: Norepinephrine Transporter (NET) (Homo sapiens, UniProt P23975); experiment: NIMH-PDSP radioligand binding, NET
[6] = molecular target: Serotonin Transporter (SERT) (Homo sapiens, UniProt P31645); experiment: NIMH-PDSP radioligand binding, SERT
Sigma1 = Sigma1 (Rattus norvegicus, UniProt Q9R0C9); experiment: NIMH-PDSP radioligand binding, Sigma-1
Sigma2 = molecular target: T1, Sigma2 (Rattus norvegicus, UniProt Q5U3Y7); experiment: NIMH-PDSP radioligand binding, Sigma-2
T1 sequence (Q5U3Y7 1-176): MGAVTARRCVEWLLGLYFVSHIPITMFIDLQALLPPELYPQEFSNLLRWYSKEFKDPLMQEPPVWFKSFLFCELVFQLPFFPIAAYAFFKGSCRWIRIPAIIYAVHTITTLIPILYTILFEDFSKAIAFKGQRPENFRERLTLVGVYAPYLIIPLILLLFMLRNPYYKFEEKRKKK

MES-induced seizures [7] = experiment: Maximal electroshock; format: in vivo, mice; conditions: for MES (30) N/F, animals active over tested: 30 mg/kg i.p.; for MES (100) N/F, animals active over tested: 100 mg/kg i.p.; for MES neuroprotective activity (in words): mouse, in vivo; for MES (300) N/F, animals active over tested: 300 mg/kg i.p.
In short: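 Mice received test compound i.p. at 30, 100 or 300 mg/kg in 0.01 ml/g and were tested at various intervals after dosing. Corneal electrodes primed with 0.5% tetracaine HCl electrolyte delivered 60 Hz alternating current, 50 mA, for 0.2 s. An animal counted as protected when the hindlimb tonic extensor component was abolished. Results are scored as animals protected over tested.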

[8] = tested on: Metrazol-induced clonic seizures; experiment: Subcutaneous Metrazol seizure threshold test; format: in vivo, mice; conditions: for scMET (30) N/F, animals active over tested: 30 mg/kg; for scMET (100) N/F, animals active over tested: 100 mg/kg
mice = experiment: Acute toxicity, minimal motor impairment; format: in vivo; conditions: for TOX (30) N/F, animals toxic over tested / TOX (65) N/F, animals toxic over tested / TOX (100) N/F, animals toxic over tested / TOX (300) N/F, animals toxic over tested: rotorod; for TOX (30) N/F, animals toxic over tested: 30 mg/kg
6HZ = 6HZ test; format: in vivo; conditions: 50 mg/kg
MES-induced seizures [9] = experiment: Anticonvulsant protection test in rats; format: in vivo; conditions: 30 mg/kg
In short: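 Rats were dosed orally at 30 mg/kg in 0.04 ml/10 g. Corneal electrodes primed with 0.5% tetracaine HCl electrolyte delivered 60 Hz alternating current, 150 mA, for 0.2 s. Protection meant abolition of the hindlimb tonic extensor component of the seizure.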

rats = experiment: Acute toxicity, minimal motor impairment in rats; format: in vivo; conditions: 30 mg/kg
[10] = tested on: PCP site of the NMDA receptor complex; conditions: ref [39], [40]; cited from earlier work
MES-induced seizures [11] = conditions: literature statement, no reference given; cited from earlier work
[12] = read-out: 5HT2A binding affinity, Human Cloned, hot ligand Ketanserin
[13] = read-out: D1 binding affinity, Human Cloned, hot ligand SCH23390
[14] = read-out: D2 binding affinity, Human Cloned, hot ligand N-Methylspiperone
[15] = read-out: DAT binding affinity, Human Cloned, hot ligand WIN35428
[16] = read-out: KOR binding affinity, Rat Cloned, hot ligand U69593
[17] = read-out: MOR binding affinity, Human Cloned, hot ligand DAMGO
[18] = read-out: NET binding affinity, Human Cloned, hot ligand Nisoxetine
[19] = read-out: SERT binding affinity, Human Cloned, hot ligand Citalopram
[20] = read-out: Sigma 1 binding affinity, Rat Brain, hot ligand Pentazocine(+)
[21] = read-out: Sigma 2 binding affinity, Rat C12, hot ligand DTG

Dopamine 1 (D1), sequence (P21728 whole entry): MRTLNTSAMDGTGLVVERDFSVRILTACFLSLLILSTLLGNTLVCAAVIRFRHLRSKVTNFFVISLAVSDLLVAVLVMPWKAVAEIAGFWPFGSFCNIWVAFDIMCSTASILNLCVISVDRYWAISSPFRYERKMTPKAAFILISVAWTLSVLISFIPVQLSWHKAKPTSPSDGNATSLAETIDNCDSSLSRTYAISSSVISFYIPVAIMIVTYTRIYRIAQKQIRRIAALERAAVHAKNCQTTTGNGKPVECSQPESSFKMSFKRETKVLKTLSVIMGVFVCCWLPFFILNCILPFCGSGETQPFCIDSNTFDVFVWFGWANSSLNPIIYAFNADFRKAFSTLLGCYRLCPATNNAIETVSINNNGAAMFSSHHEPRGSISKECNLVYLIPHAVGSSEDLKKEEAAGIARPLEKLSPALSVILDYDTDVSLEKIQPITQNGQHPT
Serotonin 2A (5-HT2A), sequence (P28223 whole entry): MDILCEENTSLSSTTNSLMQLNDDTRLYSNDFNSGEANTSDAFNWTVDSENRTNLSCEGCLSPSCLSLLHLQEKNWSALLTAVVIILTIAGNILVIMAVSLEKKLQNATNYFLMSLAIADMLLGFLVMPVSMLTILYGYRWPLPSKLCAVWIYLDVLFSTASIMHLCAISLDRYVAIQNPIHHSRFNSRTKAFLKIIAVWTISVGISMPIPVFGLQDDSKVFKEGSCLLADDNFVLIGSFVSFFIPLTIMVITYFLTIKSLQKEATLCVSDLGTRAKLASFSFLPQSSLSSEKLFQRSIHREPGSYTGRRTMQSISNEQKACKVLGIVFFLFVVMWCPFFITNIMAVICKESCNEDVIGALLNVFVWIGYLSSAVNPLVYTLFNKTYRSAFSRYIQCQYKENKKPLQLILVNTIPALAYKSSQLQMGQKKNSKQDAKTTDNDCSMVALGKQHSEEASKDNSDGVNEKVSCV
μ- opioid receptors (MOR), sequence (P35372 whole entry): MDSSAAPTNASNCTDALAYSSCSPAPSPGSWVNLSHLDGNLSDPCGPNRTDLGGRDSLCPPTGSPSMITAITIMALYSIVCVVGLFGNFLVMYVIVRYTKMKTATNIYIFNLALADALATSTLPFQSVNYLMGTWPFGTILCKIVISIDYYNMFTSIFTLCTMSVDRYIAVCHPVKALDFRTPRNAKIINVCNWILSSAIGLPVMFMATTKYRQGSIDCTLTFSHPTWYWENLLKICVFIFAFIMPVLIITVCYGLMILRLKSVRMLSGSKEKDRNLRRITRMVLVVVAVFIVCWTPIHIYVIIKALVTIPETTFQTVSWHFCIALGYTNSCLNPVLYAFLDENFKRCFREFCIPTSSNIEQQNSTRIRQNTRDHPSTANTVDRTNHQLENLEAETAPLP
Norepinephrine Transporter (NET), sequence (P23975 whole entry): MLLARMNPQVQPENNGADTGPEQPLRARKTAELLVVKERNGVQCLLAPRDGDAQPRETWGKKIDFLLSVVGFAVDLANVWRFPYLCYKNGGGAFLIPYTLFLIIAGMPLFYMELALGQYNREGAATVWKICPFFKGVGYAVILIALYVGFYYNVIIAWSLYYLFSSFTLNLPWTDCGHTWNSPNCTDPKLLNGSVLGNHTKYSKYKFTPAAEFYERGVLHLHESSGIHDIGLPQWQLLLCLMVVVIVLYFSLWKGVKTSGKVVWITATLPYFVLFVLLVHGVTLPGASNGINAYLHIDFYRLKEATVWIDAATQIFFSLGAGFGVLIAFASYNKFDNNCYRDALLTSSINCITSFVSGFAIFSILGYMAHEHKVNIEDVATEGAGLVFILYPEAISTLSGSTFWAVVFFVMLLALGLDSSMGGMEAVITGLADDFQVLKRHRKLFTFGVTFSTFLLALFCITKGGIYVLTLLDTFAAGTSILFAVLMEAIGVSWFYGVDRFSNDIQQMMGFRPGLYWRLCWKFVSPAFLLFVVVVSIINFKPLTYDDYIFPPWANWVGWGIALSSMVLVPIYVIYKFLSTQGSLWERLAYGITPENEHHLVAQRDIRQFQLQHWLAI
Dopamine Transporter (DAT), sequence (Q01959 whole entry): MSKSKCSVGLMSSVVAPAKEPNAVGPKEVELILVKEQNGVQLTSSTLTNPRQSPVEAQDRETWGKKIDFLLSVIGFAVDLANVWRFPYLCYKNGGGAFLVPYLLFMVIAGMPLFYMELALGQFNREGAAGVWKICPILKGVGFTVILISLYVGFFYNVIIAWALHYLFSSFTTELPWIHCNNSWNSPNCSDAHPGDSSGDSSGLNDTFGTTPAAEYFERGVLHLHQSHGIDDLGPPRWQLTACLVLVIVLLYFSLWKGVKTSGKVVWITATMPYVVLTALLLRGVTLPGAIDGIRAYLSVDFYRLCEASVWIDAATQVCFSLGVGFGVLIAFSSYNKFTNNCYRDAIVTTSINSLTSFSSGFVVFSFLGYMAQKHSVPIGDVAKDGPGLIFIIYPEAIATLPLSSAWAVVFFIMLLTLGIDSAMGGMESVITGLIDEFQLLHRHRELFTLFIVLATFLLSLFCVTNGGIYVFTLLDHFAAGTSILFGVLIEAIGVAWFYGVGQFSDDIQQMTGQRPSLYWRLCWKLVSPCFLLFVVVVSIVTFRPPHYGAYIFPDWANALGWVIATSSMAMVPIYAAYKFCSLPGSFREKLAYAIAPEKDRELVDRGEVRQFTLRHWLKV
Serotonin Transporter (SERT), sequence (P31645 whole entry): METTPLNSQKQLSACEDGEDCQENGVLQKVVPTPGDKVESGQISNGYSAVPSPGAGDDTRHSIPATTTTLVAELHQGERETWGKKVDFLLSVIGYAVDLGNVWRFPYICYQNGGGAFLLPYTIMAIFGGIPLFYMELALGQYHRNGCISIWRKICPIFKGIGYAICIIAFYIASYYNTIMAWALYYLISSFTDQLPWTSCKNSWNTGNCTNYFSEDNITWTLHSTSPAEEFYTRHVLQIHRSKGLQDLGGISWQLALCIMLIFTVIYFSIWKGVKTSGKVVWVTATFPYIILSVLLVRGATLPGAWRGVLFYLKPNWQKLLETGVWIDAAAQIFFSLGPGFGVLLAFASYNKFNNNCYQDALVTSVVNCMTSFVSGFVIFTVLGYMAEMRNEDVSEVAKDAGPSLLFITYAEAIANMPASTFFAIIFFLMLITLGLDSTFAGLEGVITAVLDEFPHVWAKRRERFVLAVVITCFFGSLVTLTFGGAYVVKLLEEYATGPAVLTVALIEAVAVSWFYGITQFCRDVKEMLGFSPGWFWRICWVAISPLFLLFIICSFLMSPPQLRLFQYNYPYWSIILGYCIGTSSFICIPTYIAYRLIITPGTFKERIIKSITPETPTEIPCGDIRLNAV
κ- opioid receptors (KOR), sequence (P34975 whole entry): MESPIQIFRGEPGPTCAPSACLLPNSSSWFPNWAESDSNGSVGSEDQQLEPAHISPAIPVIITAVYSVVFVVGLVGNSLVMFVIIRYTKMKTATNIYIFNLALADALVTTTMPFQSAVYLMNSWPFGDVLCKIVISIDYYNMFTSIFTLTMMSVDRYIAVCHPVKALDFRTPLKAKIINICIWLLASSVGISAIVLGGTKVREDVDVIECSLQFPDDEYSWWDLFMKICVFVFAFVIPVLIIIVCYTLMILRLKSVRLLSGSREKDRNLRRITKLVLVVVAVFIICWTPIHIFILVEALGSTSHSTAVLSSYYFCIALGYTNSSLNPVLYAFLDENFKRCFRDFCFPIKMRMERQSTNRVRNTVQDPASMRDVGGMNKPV
Dopamine 2 (D2), sequence (P14416 whole entry): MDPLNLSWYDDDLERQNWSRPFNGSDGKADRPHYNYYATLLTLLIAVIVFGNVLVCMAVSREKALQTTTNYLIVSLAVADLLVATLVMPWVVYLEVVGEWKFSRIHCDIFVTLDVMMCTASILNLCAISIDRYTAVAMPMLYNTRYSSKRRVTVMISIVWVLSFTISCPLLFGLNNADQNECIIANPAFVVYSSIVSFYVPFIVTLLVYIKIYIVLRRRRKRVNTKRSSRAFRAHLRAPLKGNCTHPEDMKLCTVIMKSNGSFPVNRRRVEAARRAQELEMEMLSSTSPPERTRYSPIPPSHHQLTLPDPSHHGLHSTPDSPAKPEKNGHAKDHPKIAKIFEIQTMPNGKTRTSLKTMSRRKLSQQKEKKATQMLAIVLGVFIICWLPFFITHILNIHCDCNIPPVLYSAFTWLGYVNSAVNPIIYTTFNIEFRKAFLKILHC
Sigma1, sequence (Q9R0C9 whole entry): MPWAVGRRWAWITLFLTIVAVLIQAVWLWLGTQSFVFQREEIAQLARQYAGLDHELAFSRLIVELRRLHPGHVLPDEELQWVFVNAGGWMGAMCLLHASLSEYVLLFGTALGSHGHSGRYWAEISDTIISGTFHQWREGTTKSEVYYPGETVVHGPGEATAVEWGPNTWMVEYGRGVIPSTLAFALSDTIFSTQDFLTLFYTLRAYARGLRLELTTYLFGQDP

SMILES	affinity for NMDA (in words) [1]	Ki (Serotonin 2A (5-HT2A); [12])	Ki (Dopamine 1 (D1); [13])	Ki (Dopamine 2 (D2); [14])	Ki [2, 15]	MES (30) N/F, animals active over tested (MES-induced seizures [7]; 0.5 h)	MES (30) N/F, animals active over tested (MES-induced seizures [7]; 4.0 h)	MES (100) N/F, animals active over tested (MES-induced seizures [7]; 0.5 h)	MES (100) N/F, animals active over tested (MES-induced seizures [7]; 4.0 h)	scMET (30) N/F, animals active over tested ([8]; 0.5 h)	scMET (30) N/F, animals active over tested ([8]; 4.0 h)	scMET (100) N/F, animals active over tested ([8]; 0.5 h)	scMET (100) N/F, animals active over tested ([8]; 4.0 h)	TOX comments (mice; 100 mg/kg, 0.5 h)	TOX comments (mice; 300 mg/kg, 0.5 h)	TOX (30) N/F, animals toxic over tested (mice; 0.5 h)	TOX (30) N/F, animals toxic over tested (mice; 4.0 h)	TOX (100) N/F, animals toxic over tested (mice; 100 mg/kg, 0.5 h)	TOX (100) N/F, animals toxic over tested (mice; 100 mg/kg, 4.0 h)	TOX (300) N/F, animals toxic over tested (mice; 300 mg/kg, 0.5 h)	other results
Fc1ccc(C2(NCCN3CCCCC3)CC3CCC2C3)cc1 (stereo not drawn) [Compound 5b]	did not exhibit significant affinity	8.82 µM	> 10 µM	> 10 µM	1.23 µM	0/1 0/1	0/1 0/1	2/3	0/3	0/1 0/1	0/1 0/1	0/1 0/1	0/1 0/1	Clonic seizures	Death	0/4	0/2	3/8	0/4	4/4 /	Ki [3, 16]: 3.55 µM; Ki [4, 17]: > 10 µM; Ki [5, 18]: > 10 µM; Ki [6, 19]: > 10 µM; Ki (Sigma1; [20]): > 10 µM; Ki (Sigma2; [21]): > 10 µM; MES neuroprotective activity (in words) (MES-induced seizures [7]): displayed MES neuroprotective activity; TOX comments (mice; 50 mg/kg, 0.25 h): Clonic seizures; TOX (65) N/F, animals toxic over tested (mice; 65 mg/kg, 0.5 h): 2/4; 6HZ (50), animals active over tested (6HZ; 0.5 h): 0/4; protection in rats (in words) (MES-induced seizures [9]): did not display any protection; toxicity in rats (in words) (rats): did not display any protection or toxicity
Fc1ccc(C2(NCCN3CCOCC3)CC3CCC2C3)cc1 (stereo not drawn) [Compound 5d, 2-(4-Fluorophenyl)-N-(2-morpholinoethyl)bicyclo [2.2.1]heptan-2-amine]	did not exhibit significant affinity	–	–	–	–	0/1 0/1	0/1 0/1	2/3	0/3	0/1 0/1	0/1 0/1	0/1 0/1	0/1 0/1	Clonic seizures	Loss of righting reflex; also recorded: Death	0/4	0/2	1/8	0/4	4/4 /	Ki (Serotonin 2A (5-HT2A)): > 10 µM; Ki (Dopamine 1 (D1)): > 10 µM; Ki (Dopamine 2 (D2)): > 10 µM; Ki [2]: 6.48 µM; Ki [3]: > 10 µM; Ki [4]: > 10 µM; Ki [5]: > 10 µM; Ki [6]: > 10 µM; Ki (Sigma1): > 10 µM; Ki (Sigma2): > 10 µM; MES (300) N/F, animals active over tested (MES-induced seizures [7]; 0.5 h): 1/1; MES (300) N/F, animals active over tested (MES-induced seizures [7]; 4.0 h): 0/0; MES neuroprotective activity (in words) (MES-induced seizures [7]): displayed MES neuroprotective activity; TOX comments (mice; 65 mg/kg, 0.25 h): Clonic seizures; TOX (65) N/F, animals toxic over tested (mice; 65 mg/kg, 0.5 h): 0/4 0/4; TOX (65) N/F, animals toxic over tested (mice; 65 mg/kg, 4.0 h): 0/4 0/4; 6HZ (50), animals active over tested (6HZ; 0.5 h): 1/4 1/4; 6HZ (50), animals active over tested (6HZ; 4.0 h): 1/4 1/4; protection in rats (in words) (MES-induced seizures [9]): did not display any protection; toxicity in rats (in words) (rats): did not display any protection or toxicity
Fc1ccc(C2(NCCN3CCCC3)CC3CCC2C3)cc1 (stereo not drawn) [Compound 5f]	–	> 10 µM	> 10 µM	> 10 µM	0.226 µM	0/1 0/1	0/1 0/1	1/3	0/1	0/1 0/1	0/1 0/1	0/1 0/1	0/1 0/1	Clonic seizures	Death	0/4	0/2	5/8	0/4	4/4 /	% inhibition of 1 nM [3H] (+)-MK-801 ([1]; compound at 10 μM (10,000 nM)): greater than 90%; IC50 ([1]; rat forebrain homogenate, 1 nM (+)-[3H]MK-801): 8.66 ± 2.56 µM; Ki ([1]; read-out: NMDA affinity Ki, calculated by Cheng and Prusoff equation): 5.82 µM; Ki [3, 16]: 2.11 µM; Ki [4, 17]: > 10 µM; Ki [5, 18]: > 10 µM; Ki [6, 19]: 4.61 µM; Ki (Sigma1; [20]): > 10 µM; Ki (Sigma2; [21]): > 10 µM
CN1CC[C@@]23CCCC[C@@H]2[C@@H]1Cc1ccc(O)cc13 [DX, dextrophan]	–	–	–	–	–	–	–	–	–	–	–	–	–	–	–	–	–	–	–	–	activity / affinity at NMDA (in words) [10]: μM affinity
COc1ccc2c(c1)[C@]13CCCC[C@@H]1[C@H](C2)N(C)CC3 [DXM, dextromethorphan]	–	–	–	–	–	–	–	–	–	–	–	–	–	–	–	–	–	–	–	–	activity / affinity at NMDA (in words) [10]: low activity at NMDA; neuroprotective activity in the MES test (in words) (MES-induced seizures [11]): neuroprotective activity in the MES test
